Bioassay records: PubChem, several laboratories
CHOP inhibitor: CHOP inhibition in unfolded protein response. CHO-K1 CHOP-promoter luciferase, tunicamycin-induced, 15-18 h. inhibition, % at 10 µM. actives 3.8% (n = 220,000). AID 2732;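 active = compounds that reduced the stress-induced luciferase reporter signal by more than about 70% of percent inhibition, limit read from the data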
XBP1 UPR activ: activators of adaptive arm of unfolded protein response (XBP1). AID 463104. CHO-XBP1 luciferase reporter, IRE1-XBP1 UPR activation, luminescence; percent of tunicamycin response, DMSO as zero. actives 0.33% (n = 330,000). activation, % at 20 µM;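 active = versus positive control, 20 µM dose yields 30% or more activation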
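Material: CHO cell line with stable XBP1 luciferase reporter; schedule: 16-18 h cell attachment at 37 °C, then 6 h compound exposure; signal: glow luminescence from Steady-Glo reagent; medium: serum-containing F12 medium, 10% FBS; benchmarks: tunicamycin 10 µg/mL and vehicle-only wells; read-out: percent activation relative to tunicamycin reference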
A1 inh: inhibitors of the anti-apoptotic protein A1, read as caspase activation. MEF A1-2A-BIM cells, Caspase-Glo 3/7 luminescence, 3 h; percent of clofoctol response, vehicle zero. caspase activation, % (test concentration not listed). actives 0.066% (n = 330,000). AID 2462;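 active = over half of replicate activation scores above 10%, or exactly half above 10 with the replicate mean above 10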
UPR CHOP act: apoptotic UPR (CHOP) activation; activation, % at 10 µM; AID 449763; CHO-CHOP luciferase reporter, luminescence; percent of tunicamycin response over DMSO baseline; actives 0.34% (n = 330,000);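 active = at 10 µM dose, activation of 40% or more, normalized to positive control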
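assay system = CHO CHOP reporter cells | amount = 500 CHO-CHOP cells per well | buffer or medium = F12 with 10% FBS | incubation = 16-18 h cell attachment, then 6 h compound exposure, 37 °C | detection = luminescence read with Steady-Glo | read-out = percent activation relative to tunicamycin control | controls = tunicamycin high control, DMSO low control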
Each line names hits and unclear results; the compound was inactive in the other large screens. The sample as a whole holds a higher share of hits than the screen did.

COc1ccc(CNc2nc(-c3cccnc3)nn2C(=O)CC(C)C)cc1	CHOP inhibitor 84, A1 inh inconclusive
Cc1ccc2nc(SCC(=O)Nc3cc(C(C)(C)C)nn3-c3ccccc3)[nH]c2c1	CHOP inhibitor 72
COc1cc(OC)cc(C(=O)Nc2nnc(NC(=S)Nc3ccccc3)s2)c1	CHOP inhibitor 108
COc1ccc(NC(=O)CN(C)S(=O)(=O)c2ccc(Br)s2)cc1OC	none (no result: CHOP inhibitor)
CC1(C)Cc2noc(N)c2C(C)(C)N1OC(=O)c1scc2c1OCCO2	none
COc1ccc(Cn2c(CCC(=O)Nc3ccc(C)c(C)c3)nc3cccnc32)cc1	CHOP inhibitor 86
COc1cccc(-c2nnc3sc(C4CCCCC4)nn23)c1	CHOP inhibitor 74
CCC(C)(C)C1CCC(=NNS(=O)(=O)c2ccc(C)c([N+](=O)[O-])c2)CC1 (stereo not drawn)	CHOP inhibitor 70
Cc1ccc(NC(=O)CSc2ccc(S(=O)(=O)N3CCCC3)cn2)cc1F	none (no result: CHOP inhibitor)
COc1ccc(-c2[nH]ncc2-c2ccc(Cl)cc2)c(O)c1	CHOP inhibitor 86
COc1cccc(/C=N/n2cnc3cc(C)c(C)cc32)c1OC	none
Cc1cc(C(=O)CSc2nc3ccccc3c(=O)n2C)c(C)n1Cc1ccc2c(c1)OCO2	CHOP inhibitor 79
O=C(CC1SC(=O)NC1=O)Nc1ccc(Cl)cc1 (stereo not drawn)	none
COC(=O)CN1C(=O)N/C(=C/c2cc3c(cc2OC)OCO3)C1=O	none
Cc1ccc(Cl)cc1N1CCN(C(=O)c2cc3c(=O)n(C)c4ccccc4c3n2C)CC1	CHOP inhibitor 88
COc1ccc(Oc2c(-c3ccc(O)cc3O)n[nH]c2C)cc1	none
Nc1cc(-c2ccc(Br)cc2)nn1S(=O)(=O)c1ccccc1	CHOP inhibitor 72
COc1ccc(/C=N/Nc2nnc(Cc3ccc(OC)c(OC)c3)c(=O)[nH]2)cc1OC	none
COc1cccc2c1OC[C@@H](CO)[C@H]2N(C)C(=O)Nc1ccccc1	none (no result: A1 inh)
Cc1ccc(O)c(C(=O)CC(=O)c2ccccc2Cl)c1	CHOP inhibitor 103
COc1ccc(NC(=O)CCC(=O)OCc2ccc(C(=O)Oc3ccc(Cl)cc3)cc2)cc1	none
COc1ccc(Br)cc1C(=O)N/N=C/c1ccc([N+](=O)[O-])cc1	CHOP inhibitor 100
COC(=O)c1ccc(N2CCC(c3cc(-c4ccc(OC)cc4)n[nH]3)CC2)c([N+](=O)[O-])c1	CHOP inhibitor 79
O=C(CCN1C(=O)C2C3C=CC(C3)C2C1=O)Nc1ccc(F)cc1 (stereo not drawn)	CHOP inhibitor 86
COc1cccc(/C=N/N2CCN(c3ccccc3OC)CC2)c1	CHOP inhibitor 75.5
COc1ccccc1C1CC(c2cccs2)=NN1C(=O)CCC(=O)O (stereo not drawn)	none (no result: CHOP inhibitor)
CC1CCCC(n2c(=S)[nH]c3ccccc3c2=O)C1C (stereo not drawn)	CHOP inhibitor 94
Cc1ccccc1CNC(=O)c1ccccc1C(=O)O	none
Cc1ccccc1N=C(NOCc1ccc(Cl)cc1Cl)c1nonc1N	CHOP inhibitor 84.8
Cc1cccc(CC(=O)N2CCOCC2)c1	none (no result: CHOP inhibitor)
O=C(O)Cc1cn(Cc2cccc(Cl)c2)c2ccccc12	none
CCN(CC)S(=O)(=O)c1ccc2[nH]c(=O)cc(C(=O)Nc3cccc(C(C)=O)c3)c2c1	none
CCOc1ccc(/C=C2\SC(=S)N(CCC(=O)N(CCO)c3ccccc3)C2=O)cc1	none (no result: CHOP inhibitor)
Clc1ccc(-c2nc(Cc3ccccc3Cl)no2)cc1	none
Cc1cc(C)c(NC(=O)c2cnn(C)c2)c(C)c1	none
CN(C)S(=O)(=O)c1ccc(N2CCCC2)c(C(=O)Nc2nc(-c3ccc(F)c(F)c3)cs2)c1	none
CSc1nc(C(=O)N2CCCC(Nc3ccc(C)c(C)c3)C2)cs1 (stereo not drawn)	none (no result: CHOP inhibitor)
COCCNS(=O)(=O)c1ccc(OCC(=O)OC)c(Cl)c1	CHOP inhibitor 92
O=C(N/N=C\c1cc(Cl)ccc1O)c1ccc(S(=O)(=O)N2CCCCC2)cc1	CHOP inhibitor 81
Cc1ccccc1N(CC(=O)N/N=C/c1ccc(F)cc1)C(=O)c1ccccc1	CHOP inhibitor 89
O=C(c1ccccc1)c1ccc2nc(-c3ccco3)c(-c3ccco3)nc2c1	CHOP inhibitor 72
CNC(=O)/C(C#N)=C/c1ccc(-c2ccccc2[N+](=O)[O-])o1	none
Cc1ccc(NC(=O)CCC(=O)N2CCOCC2)nc1	none (no result: CHOP inhibitor)
COc1cc(OC)c(OC)cc1/C=C(\C#N)C(=O)NCc1cccs1	none (no result: CHOP inhibitor)
